Measurements taken from ChEMBL document CHEMBL3580549, “Lignan Glycosides from the Twigs of Chaenomeles sinensis and Their Biological Activities” (J Nat Prod, 2015).

Experiments:
A549 = assay: Cytotoxicity against human A549 cells by SRB assay; assay type: functional, cell-based
[1] = Cytotoxicity against mouse BV2 cells assessed as cell viability at 20 uM by MTT assay relative to control; assay type: cell-based, BV-2; details: read-out: Activity
SK-MEL-2 = assay: Cytotoxicity against human SK-MEL-2 cells by SRB assay; assay type: functional, cell-based
SK-OV-3 = assay: Cytotoxicity against human SKOV3 cells by SRB assay; assay type: functional, cell-based
HCT-15 = assay: Cytotoxicity against human HCT15 cells by SRB assay; assay type: functional, cell-based
C6 = assay: Neuroprotective activity in rat C6 cells assessed as stimulation of NGF release at 20 uM after 24 hrs by ELISA relative to control; assay type: functional
Procedure, shortened: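 C6 rat glioma cells were treated with each compound at 20 μM, and NGF secreted into the medium was measured. Stimulation is given as percent of control, and 6-shogaol was the positive control.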

[2] = Antiinflammatory activity against LPS-stimulated mouse BV2 cells assessed as inhibition of nitric oxide production preincubated for 30 mins followed by LPS stimulation measured after 24 hrs by Griess assay; assay type: functional, cell-based; details: BV-2
Procedure, shortened: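 Murine BV2 microglial cells were activated with lipopolysaccharide. NO released into the culture medium was measured, and IC50 was derived from the inhibition of NO production. L-NMMA was the positive control.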

Structure (SMILES)	IC50 [2]	IC50 (A549)	viability at 20 µM [1]	IC50 (SK-MEL-2)	IC50 (SK-OV-3)	IC50 (HCT-15)	Activity (C6)
COc1cc([C@H]2Oc3c(OC)cc(CCCO)cc3[C@@H]2CO[C@@H]2O[C@@H](C)[C@H](O)[C@@H](O)[C@H]2O)cc(OC)c1O	–	> 10 µM	98.2%	> 10 µM	> 10 µM	> 10 µM	151.74%
COc1cc([C@@H]2Oc3c(OC)cc(CCCO)cc3[C@H]2CO[C@@H]2O[C@@H](C)[C@H](O)[C@@H](O)[C@H]2O)cc(OC)c1O	–	> 10 µM	104%	> 10 µM	> 10 µM	> 10 µM	106.85%
COc1cc(C[C@@H]2CO[C@@H](c3ccc(O)c(OC)c3)[C@@H]2CO[C@@H]2O[C@@H](C)[C@H](O)[C@@H](O)[C@H]2O)ccc1O	180 µM	> 10 µM	102%	> 10 µM	> 10 µM	> 10 µM	144.31%
COc1cc([C@H]2Oc3c(OC)cc(CCCO)cc3[C@@H]2CO[C@@H]2O[C@@H](C)[C@H](O)[C@@H](O)[C@H]2O)ccc1O	–	> 10 µM	97.4%	> 10 µM	> 10 µM	> 10 µM	102.88%
COc1cc([C@H]2Oc3c(OC)cc(CCCO)cc3[C@@H]2CO[C@@H]2O[C@H](CO)[C@@H](O)[C@H](O)[C@H]2O)ccc1O	–	> 10 µM	97.2%	> 10 µM	> 10 µM	> 10 µM	140.04%
CCCCC/C=C/C(=O)CCc1ccc(O)c(OC)c1 [SHOGAOL]	–	–	–	–	–	–	141.75%
CNC(=N)NCCC[C@H](N)C(=O)O [TILARGININE]	24.8 µM	–	106%	–	–	–	–

Now from value to compound, other results behind:

IC50 [2]	Structure (SMILES)	IC50 (A549)	viability at 20 µM [1]	IC50 (SK-MEL-2)	IC50 (SK-OV-3)	IC50 (HCT-15)	Activity (C6)
199 µM	COc1cc(C[C@@H]2CO[C@@H](c3cc(OC)c(O)c(OC)c3)[C@@H]2CO[C@@H]2O[C@@H](C)[C@H](O)[C@@H](O)[C@H]2O)cc(OC)c1O	> 10 µM	97.1%	> 10 µM	> 10 µM	> 10 µM	–
29.8 µM	COc1cc(C[C@H]2CO[C@@H](c3cc(OC)c(O)c(OC)c3)[C@H]2CO[C@@H]2O[C@@H](C)[C@H](O)[C@@H](O)[C@H]2O)cc(OC)c1O	> 10 µM	113%	> 10 µM	> 10 µM	> 10 µM	124.67%
21.3 µM	COc1cc(C[C@H](CO)[C@@H](CO[C@@H]2O[C@@H](C)[C@H](O)[C@@H](O)[C@H]2O)Cc2cc(OC)c(O)c(OC)c2)cc(OC)c1O	> 10 µM	104%	> 10 µM	> 10 µM	> 10 µM	167.61%
31.9 µM	COc1cc([C@H]2c3c(cc(OC)c(O)c3OC)C[C@@H](CO)[C@@H]2CO[C@@H]2O[C@@H](C)[C@H](O)[C@@H](O)[C@H]2O)cc(OC)c1O	> 10 µM	99.1%	> 10 µM	> 10 µM	> 10 µM	–
37.7 µM	COc1cc([C@H]2c3c(cc(OC)c(O)c3OC)C[C@@H](CO)[C@@H]2CO[C@@H]2O[C@H](CO)[C@@H](O)[C@H](O)[C@H]2O)cc(OC)c1O	> 10 µM	99.7%	> 10 µM	> 10 µM	> 10 µM	–
40.2 µM	COc1cc([C@H]2c3cc(O)c(OC)cc3C[C@@H](CO)[C@@H]2CO[C@@H]2O[C@@H](C)[C@H](O)[C@@H](O)[C@H]2O)ccc1O [AVICULIN]	> 10 µM	96.1%	> 10 µM	> 10 µM	> 10 µM	123.06%
